Screening data (PubChem BioAssay)
Sampled rows, rich in hits. Any-hit rate of the full collection: about 1.4%.
NR2E3 ag-1: activates human NR2E3 receptor; Q9Y5X4; CHO-S Gal4-NCOR/VP16-NR2E3 two-hybrid, luciferase; inhibition of corepressor binding, % at 3.98 µM; 360,000 compounds, 0.35% hits; AID 602229;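 active = inhibition above the mean of all tested compounds plus 3 SD, cut at about 70% in these data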;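 note: 0% = DMSO with NR2E3 transfected cells and 100% = cells lacking NR2E3 construct; higher means lower luciferase signal from less NR2E3 corepressor binding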
Target sequence (Q9Y5X4 whole entry, looked up, the tested form may be a part): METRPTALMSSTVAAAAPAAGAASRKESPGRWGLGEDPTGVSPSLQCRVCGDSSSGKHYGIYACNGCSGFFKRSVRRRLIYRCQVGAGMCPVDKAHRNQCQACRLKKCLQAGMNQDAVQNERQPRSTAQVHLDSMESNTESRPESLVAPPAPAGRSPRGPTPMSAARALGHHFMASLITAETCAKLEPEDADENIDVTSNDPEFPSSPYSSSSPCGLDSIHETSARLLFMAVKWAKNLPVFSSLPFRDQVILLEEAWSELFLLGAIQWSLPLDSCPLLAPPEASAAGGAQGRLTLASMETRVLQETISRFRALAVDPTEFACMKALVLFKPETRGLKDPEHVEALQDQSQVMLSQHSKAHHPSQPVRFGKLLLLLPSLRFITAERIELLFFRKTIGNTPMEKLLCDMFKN
PG9 binder: PG9 antibody binding by small molecule; TR-FRET gp120-PG9 antibody binding; inhibition, % at 6.7 µM; 360,000 compounds, 0.43% hits; AID 624416; in the data active = inhibition above about 8.5%
NR2E3 ag-2: activates human photoreceptor nuclear receptor NR2E3; Q9Y5X4; GST-NR2E3/biotin-RetCOR TR-FRET, 1536-well; inhibition of corepressor binding, % at 4.78 µM; 320,000 compounds, 0.12% hits; AID 2300;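 active = percent inhibition above the cutoff of mean plus 3 SD of all tested compounds, set per screening campaign, cut at about 20% in these data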;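 note: 0% = DMSO wells and 100% = biotin wells as full block of FRET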
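System: GST-tagged NR2E3 plus biotinylated RetCOR corepressor; Amount: 1.35 nM GST-tagged NR2E3 final; Dosing: single nominal compound dose of 4.8 µM; Schedule: 5 h incubation at 4 °C; Technique: TR-FRET with europium anti-GST and streptavidin-D2, 340 nm excitation; Controls: biotin wells as high control, 0.6% DMSO wells as low control.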
Rev-erbA mod: modulates human Rev-erb alpha binding to DNA. Rev-erbα–FITC-DNA binding, fluorescence polarization, 90 min. 370,000 compounds, 0.79% hits. activity, % at 10 µM. P20393;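 active = activity above about 14%, limit read from the data; passing the limit was not always enough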;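 note: 0% = DMSO wells with 35 nM protein and 100% = DMSO wells with 750 nM protein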
NR2E3 ag conf: confirmation of human NR2E3 agonists; shares compounds with NR2E3 ag-1; CHO-S mammalian two-hybrid NR2E3-NCOR, luciferase luminescence; inhibition, % at 3.98 µM; 2,300 compounds, 51% hits; AID 624378;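 active = average inhibition above a cutoff equal to the mean inhibition of all tested compounds plus one SD, cut at about 70% in these data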;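 note: 0% = DMSO in NR2E3 cells and 100% = DMSO in cells lacking NR2E3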
GAL4-VP16 luc: reduces GAL4-VP16 reporter signal in NR2E3 counterscreen. 2,300 compounds, 29% hits. inhibition, % at 3.98 µM. CHO-S GAL4-VP16 luciferase reporter, luminescence. shares compounds with NR2E3 ag-1. AID 624379;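 active = mean inhibition above a cutoff equal to the average over all tested compounds plus one standard deviation, cut at about 70% in these data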;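 note: luciferase from a UAS reporter driven by GAL4-VP16 transactivation; 0% = DMSO with VP16-transfected cells and 100% = DMSO with cells lacking VP16; higher means less reporter light so more repression of VP16 activity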
Active calls of the source: *; . = not tested or not shown.

SMILES	NR2E3 ag-1	PG9 binder	NR2E3 ag-2	Rev-erbA mod	NR2E3 ag conf	GAL4-VP16 luc
COP(=O)(OC)C1(Nc2ccc(C)cc2)CCCCC1	2	-2	4	-7	.	.
CC(=O)OC(C)(C)/C=C/C(=O)C(C)(O)C1C(O)CC2(C)C3CC=C4C(CC(O)C(=O)C4(C)C)C3(C)C(=O)CC12C (stereo not given)	63	1	.	2	80*	48
O=C1NC(=O)C(Cc2ccccc2)(Cc2ccccc2)C(=O)N1Cc1ccccc1	12	0	.	3	.	.
COc1ccc(CC(=O)N2CCN(C)CC2)cc1	-5	0	0	-5	.	.
COc1ccccc1OCCCn1cc(C(C)=O)c2ccccc21	-7	1	-4	-5	.	.
Nc1ncnc2c1ccn2[C@@H]1O[C@H](CO)[C@@H](O)[C@H]1O	100*	0	2	3	98*	89*
c1ccc2c(c1)-c1cccc3cccc-2c13	-8	1	1	-5	.	.
O=C(NCP(=O)(Oc1ccccc1)Oc1ccccc1)OCc1ccccc1	0	1	.	1	.	.
CCOC(=O)[C@]12Cc3cc(C)ccc3[C@H]1N(Cc1ccccc1)C(=O)c1cc(F)c(F)cc12	14	-1	.	0	.	.
CCC1(NS(=O)(=O)c2ccc(N)cc2)C(=O)N(C)C(=O)N(C)C1=O	-13	-2	.	-7	.	.
CC1=C(N2CC2)C(=O)C(CO)=C(N2CC2)C1=O	59	-28	.	-1	99*	96*
CC1=CC2OC3CC4OC(=O)C=CC=CC(C(C)O)OCC(O)C(C)CC(=O)OCC2(CC1O)C4(C)C31CO1 (stereo not given)	101*	1	.	-3	100*	99*
COc1ccc(CC2NCC(O)C2OC(C)=O)cc1 (stereo not given)	105*	0	.	-7	99*	99*
CCn1nc(-c2cccs2)nc2c(=O)n(C)c(=O)nc1-2	106*	.	.	.	.	.
CN1CCCN(C(=O)COc2ccc(Br)cc2)CC1	-16	-2	-2	7	.	.
CCC1(OC(=O)CN)C(=O)OCc2c1cc1n(c2=O)Cc2cc3ccccc3nc2-1 (stereo not given)	93*	.	4	.	94*	56
CCN(CC)c1ccc(/C=C2\C(=O)NC(=S)N(c3ccc(OC)cc3OC)C2=O)o1	-19	.	-3	.	.	.
O=c1[nH]c2ccccc2n1C1CCN(C(CCc2ccccc2)c2nnnn2-c2ccc3c(c2)OCCO3)CC1 (stereo not given)	48	-2	.	1	51	15
CC(=O)OC[C@]12CCC(C)=C[C@H]1O[C@@H]1[C@H](O)[C@@H](OC(C)=O)[C@@]2(C)[C@]12CO2	102*	1	-1	4	100*	99*
NC(=S)c1cn(C2OC(CO)C(O)C2O)c2ncnc(N)c12 (stereo not given)	103*	-1	0	-2	98*	88*
O=C1C2CCCN2C(c2ccccc2)N1c1ccccn1 (stereo not given)	-4	-1	0	0	.	.
C[C@]12CCC3C(CC[C@H]4[C@@H](O)[C@H](O)CC[C@]34C)C1CCC2=O (stereo not given in full)	2	0	.	3	.	.
C[Se]C[C@@H](N)C(=O)O	-23	2	0	2	.	.
c1ccc2c(c1)[IH]c1ccccc1-2	100*	0	.	-1	97*	88*
Cc1cc(O)c2c(c1)C(=O)C13C(=C2O)C(=O)[C@H]2[C@@H](O)[C@@H]1[C@H]1[C@H](O)[C@@H]3C(=O)C3=C(O)c4c(O)cc(C)cc4C(=O)C312 (stereo not given in full)	102*	.	1	.	.	.
CC(=O)c1cn(Cc2ccccc2C#N)c2ccccc12	75*	-1	2	0	88*	85*
Cc1cc(C)n(-c2ccc(NN=C(C#N)C#N)cc2)n1	12	-1	-1	4	.	.
